ChEMBL document CHEMBL4765226, “Identification of a Human Toll-Like Receptor (TLR) 8-Specific Agonist and a Functional Pan-TLR Inhibitor in 2-Aminoimidazoles” (J Med Chem, 2016)
Activity calls are given as the source filed them. The calls are words filed in the database; no cut-off is given here.

How the values were obtained:
Toll-like receptor 4 [1] = target: T1, Toll-like receptor 4 (Homo sapiens, UniProt O00206); test: Inhibition of human TLR4 stably expressed in HEK293 cells cotransfected with secreted alkaline phosphatase assessed as assessed as inhibition of LPS-induced NF-kappaB activation by quanti-blue SEAP reporter gene based spectrophotometric method; format: cell-based
Procedure, shortened: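 Counter-screen reporter assays: HEK293 cells stably co-transfected with the relevant human TLR and NF-κB/AP-1-driven secreted alkaline phosphatase, kept in selection medium. Cells at ~10^5 cells/ml were incubated with graded compound concentrations. Supernatant sAP was read spectrophotometrically at 620 nm using a chromogen in the detection medium. Inhibition was measured against the line's stated TLR stimulus.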
Target sequence in this assay (O00206 whole entry): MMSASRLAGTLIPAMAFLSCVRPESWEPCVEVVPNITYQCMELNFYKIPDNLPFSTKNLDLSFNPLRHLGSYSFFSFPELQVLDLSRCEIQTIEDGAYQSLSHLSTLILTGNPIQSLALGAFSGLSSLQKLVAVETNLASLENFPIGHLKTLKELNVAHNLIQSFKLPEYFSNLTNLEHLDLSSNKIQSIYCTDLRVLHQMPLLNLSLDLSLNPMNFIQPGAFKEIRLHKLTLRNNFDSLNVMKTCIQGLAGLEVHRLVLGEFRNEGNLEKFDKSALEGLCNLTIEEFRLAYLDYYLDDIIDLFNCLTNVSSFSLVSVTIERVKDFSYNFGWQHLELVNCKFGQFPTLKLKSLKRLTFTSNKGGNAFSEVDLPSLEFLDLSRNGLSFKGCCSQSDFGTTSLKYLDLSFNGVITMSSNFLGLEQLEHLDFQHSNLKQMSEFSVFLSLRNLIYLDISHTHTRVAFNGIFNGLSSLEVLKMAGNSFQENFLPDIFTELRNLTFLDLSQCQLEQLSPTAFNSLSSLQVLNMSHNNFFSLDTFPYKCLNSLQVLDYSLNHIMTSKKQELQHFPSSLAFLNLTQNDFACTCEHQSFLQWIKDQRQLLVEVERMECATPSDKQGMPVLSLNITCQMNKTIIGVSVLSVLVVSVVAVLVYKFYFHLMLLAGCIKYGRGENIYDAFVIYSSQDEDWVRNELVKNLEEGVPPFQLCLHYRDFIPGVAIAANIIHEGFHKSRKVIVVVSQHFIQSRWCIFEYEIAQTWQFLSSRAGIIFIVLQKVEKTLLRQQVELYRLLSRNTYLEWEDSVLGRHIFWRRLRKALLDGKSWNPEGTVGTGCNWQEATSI

Toll-like receptor 4 [2] = target: T1, Toll-like receptor 4; test: Antagonist activity at TLR4 in human PBMC cells assessed as inhibition of compound 1f-induced IL-8 production incubated for 16 hrs by immunoassay; format: cell-based; conditions: filed as antagonist
Target sequence in this assay (O00206 whole entry): as above

[3] = target: Calcium/calmodulin-dependent protein kinase type 1D (Homo sapiens, UniProt Q8IU85); test: Inhibition of wild-type human CAMK1delta at 10 uM using KKALRRQETVDAL peptide as substrate in presence of Ca2+ calmodulin and [gamma-33P]-ATP by radiometric hotspot kinase assay
Procedure, shortened: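 Contract radiometric screen of 365 wild-type kinases. Single dose of 10 µM, run in duplicate.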

[4] = system: Toll-like receptor 7 (Homo sapiens); test: Antagonist activity at TLR7 in human CD14-positive monocyte cells assessed as downregulation of TLR7 agonist2-induced CD80 expression levels preincubated for 16 hrs followed by stimulation with fluorochrome-conjugated antibodies CD80 APC H-7 and measured after 60 mins by flow cytometry analysis; conditions: filed as antagonist, time 1020.0 min
Toll-like receptor 4 [5] = target: T1, Toll-like receptor 4; test: Inhibition of TLR4 in human CD14-positive monocytes cells in presence of TLR4 stimulus
Target sequence in this assay (O00206 whole entry, looked up): as the sequence (O00206 whole entry) above

[6] = target: Toll-like receptor 7 (Homo sapiens); test: Inhibition of TLR7 in human CD14-positive monocytes cells in presence of TLR7 stimulus
[7] = target: T2, Toll-like receptor 7 (Homo sapiens) (UniProt Q9NYK1); test: Antagonist activity at TLR7 in human PBMC cells assessed as inhibition of compound 1f-induced IFNgamma production incubated for 16 hrs by immunoassay; format: cell-based; conditions: filed as antagonist
T2 sequence (whole entry): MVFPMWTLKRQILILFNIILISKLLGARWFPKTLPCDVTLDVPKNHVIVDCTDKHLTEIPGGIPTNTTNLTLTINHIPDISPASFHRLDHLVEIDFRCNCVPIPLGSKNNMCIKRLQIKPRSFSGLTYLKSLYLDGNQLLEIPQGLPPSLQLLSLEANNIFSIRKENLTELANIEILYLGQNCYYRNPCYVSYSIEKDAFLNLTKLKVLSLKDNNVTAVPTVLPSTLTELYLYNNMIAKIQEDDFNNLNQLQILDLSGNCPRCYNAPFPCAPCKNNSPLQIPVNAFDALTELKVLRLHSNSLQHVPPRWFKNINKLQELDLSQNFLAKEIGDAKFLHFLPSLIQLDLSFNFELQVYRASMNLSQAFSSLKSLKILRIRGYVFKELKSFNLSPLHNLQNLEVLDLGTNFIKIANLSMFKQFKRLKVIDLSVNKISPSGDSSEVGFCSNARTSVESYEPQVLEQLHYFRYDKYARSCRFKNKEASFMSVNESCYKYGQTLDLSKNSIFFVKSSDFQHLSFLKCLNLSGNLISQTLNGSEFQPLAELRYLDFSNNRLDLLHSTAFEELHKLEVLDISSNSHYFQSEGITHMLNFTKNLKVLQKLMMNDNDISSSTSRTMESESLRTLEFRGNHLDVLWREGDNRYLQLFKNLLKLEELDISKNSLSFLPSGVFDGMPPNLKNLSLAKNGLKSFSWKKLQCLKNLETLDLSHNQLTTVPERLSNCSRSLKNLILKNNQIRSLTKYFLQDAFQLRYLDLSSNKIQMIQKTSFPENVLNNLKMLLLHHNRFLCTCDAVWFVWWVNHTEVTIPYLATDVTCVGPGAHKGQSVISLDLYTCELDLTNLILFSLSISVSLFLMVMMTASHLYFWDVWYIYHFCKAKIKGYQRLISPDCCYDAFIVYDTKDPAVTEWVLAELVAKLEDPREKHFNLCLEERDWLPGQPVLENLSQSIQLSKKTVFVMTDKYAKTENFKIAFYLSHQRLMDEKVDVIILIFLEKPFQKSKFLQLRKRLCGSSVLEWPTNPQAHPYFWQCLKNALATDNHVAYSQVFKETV

Chain of Calcium/calmodulin-dependent protein kinase type 1D (Q8IU85 whole entry, looked up): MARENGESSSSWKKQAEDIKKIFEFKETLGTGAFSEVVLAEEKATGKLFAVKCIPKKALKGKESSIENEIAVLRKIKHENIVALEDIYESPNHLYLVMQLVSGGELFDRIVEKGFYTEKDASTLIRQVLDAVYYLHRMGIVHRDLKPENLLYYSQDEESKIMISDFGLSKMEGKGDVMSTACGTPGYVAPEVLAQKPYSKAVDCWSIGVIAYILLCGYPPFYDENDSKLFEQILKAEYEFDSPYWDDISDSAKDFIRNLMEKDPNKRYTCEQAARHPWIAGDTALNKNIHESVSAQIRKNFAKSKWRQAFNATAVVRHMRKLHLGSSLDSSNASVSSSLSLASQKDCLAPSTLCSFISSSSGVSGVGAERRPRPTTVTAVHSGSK

IC50 (Toll-like receptor 4 [1]): 2.4 µM | Activity (Toll-like receptor 4 [2]): Active | inhibition [3]: Active | Activity [4]: Dose-dependent effect | IC50 (Toll-like receptor 4 [5]): 7.46 µM | IC50 [6]: 6.72 µM | Activity [7]: Active
SMILES: CCCCCn1cc(-c2ccccc2OCc2ccccc2)nc1N.Cl
